Experimental data: ChEMBL document CHEMBL4270484, “Synthesis and Characterization of a Phosphate Prodrug of Isoliquiritigenin” (J Nat Prod, 2017)
≈ marks a conversion by molar mass, not a printed value.

What was measured:
[1] = Stability of the compound in amophous solid form at -20 degC incubated for 16 days; format: physicochemical
[2] = Stability of the compound in pH 7.4 phosphate buffer solution at 4 degC incubated for 16 days; format: physicochemical
[3] = Stability of the compound in pH 7.4 phosphate buffer solution at -20 degC incubated for 16 days; format: physicochemical
[4] = Solubility in pH 7.4 PBS sonicated for 5 mins followed by incubation at room temperature for 30 mins; format: physicochemical
Summary of the method: (§1)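 Solid suspended in PBS pH 7.4 at the stated amount and volume, sonicated 5 min, held 30 min at room temperature, then diluted 1:1 stepwise until a clear solution. Solubility judged by visual inspection as partial or soluble.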

[5] = Solubility in pH 7.4 PBS at 0.5 mg in 64 ul solution sonicated for 5 mins followed by incubation at room temperature for 30 mins; format: physicochemical; summary of the method: as §1
[6] = Stability in pH 7.4 PBS buffer at 37 degC incubated for 24 hrs by UPLC analysis; format: physicochemical; details: pH 7.4, 24 h
[7] = Drug metabolism in C57BL/6 mouse lung extracts assessed as half life for isoliquiritigenin formation by UPLC analysis; format: ADME, tissue-based
Summary of the method: (§2)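 Mouse plasma (cardiac puncture, heparin, spun 2000g 10 min 4 °C) or lung homogenate in 0.9% saline (spun 400g 5 min), n = 3 mice, stored −80 °C. 27 μL matrix plus 5 μL of 1 mM prodrug in PBS pH 7.4, 37 °C; lung 5–20 min, plasma 40–240 min. Stopped with CH3CN, centrifuged, UPLC at 360 nm with Fmoc-glycine reference; remaining fraction from prodrug/parent AUC ratio.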

[8] = Solubility in pH 7.4 PBS at 0.5 mg in 8 ul solution sonicated for 5 mins followed by incubation at room temperature for 30 mins; format: physicochemical; summary of the method: as §1
[9] = Solubility in pH 7.4 PBS at 0.5 mg in 2 ul solution sonicated for 5 mins followed by incubation at room temperature for 30 mins; format: physicochemical; summary of the method: as §1
Influenza A virus = assay: Antiviral activity against Influenza A virus (A/Puerto Rico/8/1934(H1N1)) infected in MDCK cells infected with supernatants from virus-infected human Calu3 cells treated with compound for 2 days assessed as reduction in viral replication by crystal violet staining based viral plaque assay; format: functional, organism-based; details: 48 h
[10] = Solubility in pH 7.4 PBS at 0.5 mg in 16 ul solution sonicated for 5 mins followed by incubation at room temperature for 30 mins; format: physicochemical; summary of the method: as §1
[11] = Solubility in pH 7.4 PBS at 0.5 mg in 4 ul solution sonicated for 5 mins followed by incubation at room temperature for 30 mins; format: physicochemical; summary of the method: as §1
[12] = Solubility in pH 7.4 PBS at 0.5 mg in 32 ul solution sonicated for 5 mins followed by incubation at room temperature for 30 mins; format: physicochemical; summary of the method: as §1
[13] = Solubility in pH 7.4 PBS at 0.5 mg in 128 ul solution sonicated for 5 mins followed by incubation at room temperature for 30 mins; format: physicochemical; summary of the method: as §1
[14] = Solubility in pH 7.4 PBS at 3.83 mg in 400 ul solution sonicated for 5 mins followed by incubation at room temperature for 30 mins; format: physicochemical; summary of the method: as §1
Mus musculus [15] = assay: Reduction in CCL4 gene expression in lungs of C57BL/6 mouse infected with Influenza A virus (A/Puerto Rico/8/1934(H1N1)) at 10 mg/kg, ip starting on the same day as infection and continued daily until day 3 postinfection by real-time PCR analysis; format: functional; set-up: scale not given: the % may be the effect or the level left
Summary of the method: (§3)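 Female C57BL/6 mice, 6–8 weeks old, infected intranasally with PR8 and given 10 mg/kg in saline by ip injection. On day 3 p.i., lungs were homogenized in Ribozol. 500 ng RNA was reverse-transcribed and run in SYBR green qPCR. Fold change versus uninfected mice was calculated by 2ΔΔCt with 18S normalization. Means ± SD from three experiments, 3–4 mice per group.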

[16] = Solubility in pH 7.4 PBS at 3.83 mg in 100 ul solution sonicated for 5 mins followed by incubation at room temperature for 30 mins; format: physicochemical; summary of the method: as §1
Mus musculus [17] = assay: Reduction in IL6 gene expression in lungs of C57BL/6 mouse infected with Influenza A virus (A/Puerto Rico/8/1934(H1N1)) at 10 mg/kg, ip starting on the same day as infection and continued daily until day 3 postinfection by real-time PCR analysis; format: functional; set-up: scale not given: the % may be the effect or the level left; summary of the method: as §3
[18] = Drug metabolism in C57BL/6 mouse plasma assessed as half life for isoliquiritigenin formation by UPLC analysis; format: ADME, cell-free; summary of the method: as §2
[19] = Stability of the compound in amophous solid form at ambient temperature incubated for 16 days; format: physicochemical; details: 384 h
[20] = Solubility in pH 7.4 PBS at 3.83 mg in 200 ul solution sonicated for 5 mins followed by incubation at room temperature for 30 mins; format: physicochemical; summary of the method: as §1
[21] = phosphate buffer solution, pH 7.4, read-out: Stability

## O=C(/C=C/c1ccc(OCOP(=O)(O)O)cc1)c1ccc(O)cc1O
[1]; amorphous solid form, read-out: Stability
  remaining at 384 h: 80%
[2]; [21]
  remaining at 384 h: 60%
[3]; [21]
  remaining at 384 h: 80%

## O=C(/C=C/c1ccc(O)cc1)c1ccc(O)cc1O [ISOLIQUIRITIGENIN]
[4]
  solubility at 0.5 h: 0.0153 mM (≈ 0.00392 mg/mL)
[5]
  solubility at 0.5 h: 31.2 mM (≈ 8 mg/mL)
[6]
  Stability: Stable
[7]
  Stability: Stable
[8]
  solubility at 0.5 h: 250 mM (≈ 64.1 mg/mL)
[9]
  solubility at 0.5 h: 1000 mM (≈ 256 mg/mL)
Influenza A virus
  EC50: 24.7 µM
[10]
  solubility at 0.5 h: 125 mM (≈ 32 mg/mL)
[11]
  solubility at 0.5 h: 500 mM (≈ 128 mg/mL)
[12]
  solubility at 0.5 h: 62.5 mM (≈ 16 mg/mL)
[13]
  solubility at 0.5 h: 15.3 mM (≈ 3.92 mg/mL)

## N.O=C(/C=C/c1ccc(OCOP(=O)(O)O)cc1)c1ccc(O)cc1O
[4]
  solubility at 0.5 h: 25 mM
[14]
  solubility at 0.5 h: 25 mM
[6]
  Stability: Stable
[7]
  t1/2: 10.8 min
[1]; 384 h
  Stability: 6 months
[2]; buffer, pH 7.4, 384 h
  Stability: Stable
Mus musculus [15]
  Activity: 62.5%
[16]
  solubility at 0.5 h: 100 mM
Mus musculus [17]
  Activity: 80%
[3]; buffer, pH 7.4, 384 h
  Stability: Stable
[18]
  t1/2: 100 min
[19]
  Stability: 2 weeks
[20]
  solubility at 0.5 h: 50 mM
